# In ChEMBL document CHEMBL4689842, “EUbOPEN Chemogenomics Library wave 1” (2021):
# Where “and” joins values, the source holds several entries; their conditions need not be identical. Equal values may be shown once.
# System: HEK-293T
# Assay: Multiplex assay against HEK293T;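 for Population Tubulin-Different-Phenotype (%): share of the cells with healthy nuclei that show this phenotype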
# Format: toxicity, cell-based
# Conditions: human
# Outline: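 At seeding, live cells were stained with Hoechst33342, BioTracker Green Microtubule Cytoskeleton Dye, MitoTracker Red and Annexin V Alexa Fluor 680. After compound addition they were imaged on a CQ1 microscope at 37°C and 5% CO2, and CellPathfinder machine-learning gating sorted them into Hoechst high-intensity objects or normal cells, with normal cells further split into healthy, pyknosed or fragmented nuclei and pyknosed cells into mitotic or apoptotic. Tubulin, mitochondrial-mass and membrane-permeability phenotypes are given as per cents of cells with healthy nuclei.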
# [1] = 12 h, 1 µM, compound concentration 1 uM, replicate 1
# [2] = 12 h, 1 µM, compound concentration 1 uM, replicate 2
# [3] = 12 h, 10 µM, compound concentration 10 uM, replicate 1
# [4] = 12 h, 10 µM, compound concentration 10 uM, replicate 2
# [5] = 24 h, 1 µM, compound concentration 1 uM, replicate 1
# [6] = 24 h, 1 µM, compound concentration 1 uM, replicate 2
# [7] = 24 h, 10 µM, compound concentration 10 uM, replicate 1
# [8] = 24 h, 10 µM, compound concentration 10 uM, replicate 2
# [9] = 48 h, 1 µM, compound concentration 1 uM, replicate 1
# [10] = 48 h, 1 µM, compound concentration 1 uM, replicate 2
# [11] = 48 h, 10 µM, compound concentration 10 uM, replicate 1
# [12] = 48 h, 10 µM, compound concentration 10 uM, replicate 2
compound,measurement,setting,value
CCn1c(-c2nonc2N)nc2cnc(Oc3cccc(NC(=O)c4ccc(OCCN5CCOCC5)cc4)c3)cc21 [GSK-269962A],Population Apoptotic (%),[1],44%
same,Population Fragmented Nuclei (%),[1],14%
same,Population Healthy Nuclei (%),[1],26%
same,Population Hoechst High Intensity Objects (%),[1],17%
same,Population Membrane Permeable-Phenotype (%),[1],3%
same,Population Mitochondria Different-Phenotype (%),[1],75%
same,Population Mitotic Cells (%),[1],55%
same,Population Normal (%),[1],82%
same,Population Pyknosed Nuclei (%),[1],58%
same,Population Tubulin-Different-Phenotype (%),[1],55%
same,Total Cell Count,[1],262
same,Population Apoptotic (%),[2],12%
same,Population Fragmented Nuclei (%),[2],8%
same,Population Healthy Nuclei (%),[2],44%
same,Population Hoechst High Intensity Objects (%),[2],6%
same,Population Membrane Permeable-Phenotype (%),[2],5%
same,Population Mitochondria Different-Phenotype (%),[2],21%
same,Population Mitotic Cells (%),[2],87%
same,Population Normal (%),[2],93%
same,Population Pyknosed Nuclei (%),[2],46%
same,Population Tubulin-Different-Phenotype (%),[2],21%
same,Total Cell Count,[2],251
same,Population Apoptotic (%),[3],61%
same,Population Fragmented Nuclei (%),[3],7%
same,Population Healthy Nuclei (%),[3],20%
same,Population Hoechst High Intensity Objects (%),[3],12%
same,Population Membrane Permeable-Phenotype (%),[3],1%
same,Population Mitochondria Different-Phenotype (%),[3],98%
same,Population Mitotic Cells (%),[3],38%
same,Population Normal (%),[3],87%
same,Population Pyknosed Nuclei (%),[3],72%
same,Population Tubulin-Different-Phenotype (%),[3],100%
same,Total Cell Count,[3],284
same,Population Apoptotic (%),[4],54%
same,Population Fragmented Nuclei (%),[4],4%
same,Population Healthy Nuclei (%),[4],13%
same,Population Hoechst High Intensity Objects (%),[4],7%
same,Population Membrane Permeable-Phenotype (%),[4],0%
same,Population Mitochondria Different-Phenotype (%),[4],100%
same,Population Mitotic Cells (%),[4],45%
same,Population Normal (%),[4],92%
same,Population Pyknosed Nuclei (%),[4],81%
same,Total Cell Count,[4],186
same,Population Apoptotic (%),[5],56%
same,Population Fragmented Nuclei (%),[5],18%
same,Population Healthy Nuclei (%),[5],30%
same,Population Hoechst High Intensity Objects (%),[5],16%
same,Population Membrane Permeable-Phenotype (%),[5],1%
same,Population Mitochondria Different-Phenotype (%),[5],75%
same,Population Mitotic Cells (%),[5],43%
same,Population Normal (%),[5],83%
same,Population Pyknosed Nuclei (%),[5],51%
same,Population Tubulin-Different-Phenotype (%),[5],43%
same,Total Cell Count,[5],254
same,Population Apoptotic (%),[6],11%
same,Population Fragmented Nuclei (%),[6],12%
same,Population Healthy Nuclei (%),[6],61%
same,Population Hoechst High Intensity Objects (%),[6],3%
same,Population Membrane Permeable-Phenotype (%),[6],4%
same,Population Mitochondria Different-Phenotype (%),[6],17%
same,Population Mitotic Cells (%),[6],88%
same,Population Normal (%),[6],96%
same,Population Pyknosed Nuclei (%),[6],26%
same,Population Tubulin-Different-Phenotype (%),[6],31%
same,Total Cell Count,[6],267
same,Population Apoptotic (%),[7],74%
same,Population Fragmented Nuclei (%),[7],12%
same,Population Healthy Nuclei (%),[7],31%
same,Population Hoechst High Intensity Objects (%),[7],12%
same,Population Membrane Permeable-Phenotype (%),[7],4%
same,Population Mitochondria Different-Phenotype (%),[7],96%
same,Population Mitotic Cells (%),[7],25%
same,Population Normal (%),[7],87%
same,Population Pyknosed Nuclei (%),[7],56%
same,Population Tubulin-Different-Phenotype (%),[7],98%
same,Total Cell Count,[7],276
same,Population Apoptotic (%),[8],72%
same,Population Fragmented Nuclei (%),[8],6%
same,Population Healthy Nuclei (%),[8],22%
same,Population Hoechst High Intensity Objects (%),[8],6%
same,Population Membrane Permeable-Phenotype (%),[8],5%
same,Population Mitochondria Different-Phenotype (%),[8],87%
same,Population Mitotic Cells (%),[8],28%
same,Population Normal (%),[8],93%
same,Population Pyknosed Nuclei (%),[8],70%
same,Population Tubulin-Different-Phenotype (%),[8],97%
same,Total Cell Count,[8],189
same,Population Apoptotic (%),[9],56%
same,Population Fragmented Nuclei (%),[9],18%
same,Population Healthy Nuclei (%),[9],23%
same,Population Hoechst High Intensity Objects (%),[9],19%
same,Population Membrane Permeable-Phenotype (%),[9],4%
same,Population Mitochondria Different-Phenotype (%),[9],54%
same,Population Mitotic Cells (%),[9],43%
same,Population Normal (%),[9],80%
same,Population Pyknosed Nuclei (%),[9],58%
same,Population Tubulin-Different-Phenotype (%),[9],45%
same,Total Cell Count,[9],255
same,Population Apoptotic (%),[10],41%
same,Population Fragmented Nuclei (%),[10],20%
same,Population Healthy Nuclei (%),[10],66%
same,Population Hoechst High Intensity Objects (%),[10],3%
same,Population Membrane Permeable-Phenotype (%),[10],5%
same,Population Mitochondria Different-Phenotype (%),[10],12%
same,Population Mitotic Cells (%),[10],58%
same,Population Normal (%),[10],96%
same,Population Pyknosed Nuclei (%),[10],12%
same,Population Tubulin-Different-Phenotype (%),[10],30%
same,Total Cell Count,[10],329
same,Population Apoptotic (%),[11],80%
same,Population Fragmented Nuclei (%),[11],18%
same,Population Healthy Nuclei (%),[11],40%
same,Population Hoechst High Intensity Objects (%),[11],11%
same,Population Membrane Permeable-Phenotype (%),[11],1%
same,Population Mitochondria Different-Phenotype (%),[11],97%
same,Population Mitotic Cells (%),[11],19%
same,Population Normal (%),[11],88%
same,Population Pyknosed Nuclei (%),[11],41%
same,Population Tubulin-Different-Phenotype (%),[11],97%
same,Total Cell Count,[11],286
same,Population Apoptotic (%),[12],82%
same,Population Fragmented Nuclei (%),[12],5%
same,Population Healthy Nuclei (%),[12],56%
same,Population Hoechst High Intensity Objects (%),[12],7%
same,Population Mitochondria Different-Phenotype (%),[12],89%
same,Population Mitotic Cells (%),[12],17%
same,Population Normal (%),[12],92%
same,Population Pyknosed Nuclei (%),[12],38%
same,Population Tubulin-Different-Phenotype (%),[12],99%
same,Total Cell Count,[12],192
CC(C)Oc1ccc(C(=O)N[C@H](CNC(=O)CN(C)C)Cc2ccc(-c3cn4cccc([C@H](C)O)c4n3)cc2)cc1Cl [GSK-923295A],Population Apoptotic (%),[1],15%
same,Population Fragmented Nuclei (%),[1],9%
same,Population Healthy Nuclei (%),[1],61%
same,Population Hoechst High Intensity Objects (%),[1],8%
same,Population Membrane Permeable-Phenotype (%),[1],6%
same,Population Mitochondria Different-Phenotype (%),[1],10%
same,Population Mitotic Cells (%),[1],84%
same,Population Normal (%),[1],91%
same,Population Pyknosed Nuclei (%),[1],28%
same,Population Tubulin-Different-Phenotype (%),[1],15%
same,Total Cell Count,[1],623
same,Population Apoptotic (%),[2],7%
same,Population Fragmented Nuclei (%),[2],6%
same,Population Healthy Nuclei (%),[2],69%
same,Population Hoechst High Intensity Objects (%),[2],2%
same,Population Membrane Permeable-Phenotype (%),[2],3%
same,Population Mitochondria Different-Phenotype (%),[2],12%
same,Population Mitotic Cells (%),[2],92%
same,Population Normal (%),[2],97%
same,Population Pyknosed Nuclei (%),[2],24%
same,Population Tubulin-Different-Phenotype (%),[2],25%
same,Total Cell Count,[2],1239
same,Population Apoptotic (%),[3],33% and 93%
same,Population Fragmented Nuclei (%),[3],22% and 19%
same,Population Healthy Nuclei (%),[3],37% and 22%
same,Population Hoechst High Intensity Objects (%),[3],20% and 23%
same,Population Normal (%),[3],79% and 76%
same,Population Pyknosed Nuclei (%),[3],39% and 58%
same,Population Tubulin-Different-Phenotype (%),[3],82% and 100%
same,Population Healthy Nuclei (%),[4],28% and 73%
same,Population Hoechst High Intensity Objects (%),[4],4%
same,Population Membrane Permeable-Phenotype (%),[4],13% and 21%
same,Population Mitochondria Different-Phenotype (%),[4],86% and 42%
same,Population Mitotic Cells (%),[4],32% and 82%
same,Population Normal (%),[4],95%
same,Population Pyknosed Nuclei (%),[4],62% and 24%
same,Population Tubulin-Different-Phenotype (%),[4],94% and 98%
same,Population Apoptotic (%),[5],10%
same,Population Fragmented Nuclei (%),[5],10%
same,Population Healthy Nuclei (%),[5],65%
same,Population Hoechst High Intensity Objects (%),[5],7%
same,Population Membrane Permeable-Phenotype (%),[5],6%
same,Population Mitochondria Different-Phenotype (%),[5],11%
same,Population Mitotic Cells (%),[5],90%
same,Population Normal (%),[5],92%
same,Population Pyknosed Nuclei (%),[5],24%
same,Population Tubulin-Different-Phenotype (%),[5],23%
same,Total Cell Count,[5],668
same,Population Apoptotic (%),[6],12%
same,Population Fragmented Nuclei (%),[6],13%
same,Population Healthy Nuclei (%),[6],77%
same,Population Hoechst High Intensity Objects (%),[6],4%
same,Population Membrane Permeable-Phenotype (%),[6],4%
same,Population Mitochondria Different-Phenotype (%),[6],8%
same,Population Mitotic Cells (%),[6],87%
same,Population Normal (%),[6],95%
same,Population Pyknosed Nuclei (%),[6],8%
same,Population Tubulin-Different-Phenotype (%),[6],28%
same,Total Cell Count,[6],1632
same,Population Apoptotic (%),[7],92% and 41%
same,Population Fragmented Nuclei (%),[7],19%
same,Population Healthy Nuclei (%),[7],33% and 54%
same,Population Hoechst High Intensity Objects (%),[7],22% and 18%
same,Population Membrane Permeable-Phenotype (%),[7],0% and 19%
same,Population Mitochondria Different-Phenotype (%),[7],100% and 41%
same,Population Normal (%),[7],77% and 81%
same,Population Pyknosed Nuclei (%),[7],47% and 26%
same,Population Tubulin-Different-Phenotype (%),[7],91%
same,Population Fragmented Nuclei (%),[8],8% and 4%
same,Population Healthy Nuclei (%),[8],39% and 72%
same,Population Hoechst High Intensity Objects (%),[8],4% and 7%
same,Population Mitochondria Different-Phenotype (%),[8],94% and 40%
same,Population Normal (%),[8],95% and 92%
same,Population Pyknosed Nuclei (%),[8],51% and 22%
same,Population Tubulin-Different-Phenotype (%),[8],96% and 98%
same,Population Apoptotic (%),[11],87%
same,Population Fragmented Nuclei (%),[11],23%
same,Population Healthy Nuclei (%),[11],46%
same,Population Hoechst High Intensity Objects (%),[11],30%
same,Population Membrane Permeable-Phenotype (%),[11],3%
same,Population Mitochondria Different-Phenotype (%),[11],100%
same,Population Mitotic Cells (%),[11],12%
same,Population Normal (%),[11],69%
same,Population Pyknosed Nuclei (%),[11],29%
same,Population Tubulin-Different-Phenotype (%),[11],88%
same,Total Cell Count,[11],156
same,Population Apoptotic (%),[12],75%
same,Population Fragmented Nuclei (%),[12],10%
same,Population Healthy Nuclei (%),[12],53%
same,Population Hoechst High Intensity Objects (%),[12],15%
same,Population Membrane Permeable-Phenotype (%),[12],9%
same,Population Mitochondria Different-Phenotype (%),[12],86%
same,Population Mitotic Cells (%),[12],24%
same,Population Normal (%),[12],84%
same,Population Pyknosed Nuclei (%),[12],35%
same,Population Tubulin-Different-Phenotype (%),[12],97%
same,Total Cell Count,[12],164
